{"source": "paper PMC8887543", "about": "(Nucleic Acids Research, 2022)", "key": {"[1]": {"system": "G4-DNA (c-MYC promoter, telomeric) versus other nucleic acids", "experiment": "Selectivity screening by induced fluorescence with 20 nucleic acids", "type": "binding", "details": "5 μM ligand, 18 μM nucleic acid, Tris–HCl pH 7.4, 60 mM KCl", "method_in_brief": "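For induced-fluorescence selectivity, the test compound (5 μM) was mixed with each nucleic acid (18 μM) in 10 mM Tris–HCl (pH 7.4) with 60 mM KCl. Emission was recorded on a fluorescence spectrometer against compound alone without DNA. Samples were also viewed under 302 nm UV illumination.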"}, "MCF-7 cells": {"system": "MCF-7 cells", "experiment": "BRACO19 displacement in stained cells, confocal imaging", "type": "cell-based, human", "details": "ligand 5 μM, BRACO19 0–15 μM", "method_in_brief": "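MCF-7 cells were stained with the test compound (5 μM) plus increasing BRACO19 (0–15 μM) for displacement. Images were taken by laser-scanning confocal microscopy with 488 nm excitation. A parallel solution assay followed fluorescence of the compound (5 μM) bound to nucleic acid under the same BRACO19 range.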"}, "[2]": {"system": "dT21 (DNA, single strand) TTTTTTTTTTTTTTTTTTTTT", "experiment": "fluorescence light-up", "details": "60 mM KCl; 10 mM Tris-HCl, pH 7.4"}}}
{"smiles": "CN1C(=Cc2cc[n+](C)c3ccccc23)Sc2ccccc21", "note": "[TO, thiazole orange]", "values": [{"measurement": "Selectivity toward G4-DNA structures by induced fluorescence", "setting": "[1]", "value": "non-selective"}, {"measurement": "Fluorescence change in stained cells after BRACO19 treatment", "setting": "MCF-7 cells", "value": "not obvious"}, {"measurement": "binding", "setting": "[2]", "value": "weak"}]}
